Values after ≈ are worked out from the molar mass of the structure shown. Active and inactive are the calls of the source. The rule behind the calls is not given here.
Legend:
[1] = test system: DU-145; experiment: Cytotoxicity against human DU145 cells after 48 hrs by sulforhodamine B assay; assay type: functional; settings: DU-145, 48 h
Method in brief: (§1)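 Cells were grown in RPMI-1640 with 5% fetal bovine serum in 96-well plates for 24 h, then exposed to serial dilutions in DMSO vehicle for 48 h. Plates were fixed with trichloroacetic acid, stained with sulforhodamine B and read for optical density. GI50 is the concentration giving a 50% reduction in net protein increase.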

[2] = test system: KM-20L2; experiment: Cytotoxicity against human KM20L2 cells after 48 hrs by sulforhodamine B assay; assay type: functional; settings: KM-20L2, 48 h; method in brief: as §1
[3] = test system: NCI-H460; experiment: Cytotoxicity against human NCI-H460 cells after 48 hrs by sulforhodamine B assay; assay type: functional; settings: NCI-H460, 48 h; method in brief: as §1
[4] = test system: MCF7; experiment: Cytotoxicity against human MCF7 cells after 48 hrs by sulforhodamine B assay; assay type: functional; settings: MCF7, 48 h; method in brief: as §1
[5] = test system: SF-268; experiment: Cytotoxicity against human SF268 cells after 48 hrs by sulforhodamine B assay; assay type: functional; settings: SF-268, 48 h; method in brief: as §1
[6] = test system: BXPC-3; experiment: Cytotoxicity against human BxPC3 cells after 48 hrs by sulforhodamine B assay; assay type: functional; settings: BXPC-3, 48 h; method in brief: as §1
[7] = test system: P388; experiment: Cytotoxicity against mouse P388 cells after 48 hrs by coulter counter method; assay type: functional; settings: P388, 48 h, read-out: ED50 (the source's name)
Method in brief: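 Murine lymphocytic leukemia P388 cells were preincubated for 24 h in Fisher medium with 10% horse serum, then incubated 48 h with serial dilutions in DMSO vehicle. Cells were counted on a Coulter particle counter, and ED50 was taken as the concentration giving 50% growth inhibition.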

[8] = test system: Streptococcus pyogenes; experiment: Antibacterial activity against Streptococcus pyogenes clinical isolate by broth microdilution assay in presence of 25% heat inactivated human serum; assay type: functional
[9] = test system: Streptococcus pneumoniae; experiment: Antibacterial activity against Streptococcus pneumoniae by broth microdilution assay in presence of 25% heat inactivated human serum; assay type: functional
[10] = test system: Neisseria gonorrhoeae; experiment: Antibacterial activity against Neisseria gonorrhoeae ATCC 49226 at 64 ug/mL by broth microdilution assay; assay type: functional, organism-based
[11] = test system: Enterobacter cloacae; experiment: Antibacterial activity against Enterobacter cloacae ATCC 13047 at 64 ug/mL by broth microdilution assay; assay type: functional, organism-based
[12] = test system: Stenotrophomonas maltophilia; experiment: Antibacterial activity against Stenotrophomonas maltophilia ATCC 13637 at 64 ug/mL by broth microdilution assay; assay type: functional, organism-based
[13] = test system: Escherichia coli; experiment: Antibacterial activity against Escherichia coli ATCC 25922 at 64 ug/mL by broth microdilution assay; assay type: functional, organism-based
[14] = test system: Enterococcus faecalis; experiment: Antibacterial activity against Enterococcus faecalis ATCC 29212 at 64 ug/mL by broth microdilution assay; assay type: functional, organism-based
[15] = test system: Micrococcus luteus; experiment: Antibacterial activity against Micrococcus luteus Presque Isle 456 at 64 ug/mL by broth microdilution assay; assay type: functional, organism-based
[16] = test system: Staphylococcus aureus; experiment: Antibacterial activity against Staphylococcus aureus ATCC 29213 at 64 ug/mL by broth microdilution assay; assay type: functional, organism-based
[17] = test system: Cryptococcus neoformans; experiment: Antifungal activity against Cryptococcus neoformans ATCC 90112 at 64 ug/mL by broth microdilution assay; assay type: functional, organism-based
[18] = test system: Candida albicans; experiment: Antifungal activity against Candida albicans ATCC 90028 at 64 ug/mL by broth microdilution assay; assay type: functional, organism-based
[19] = test system: Streptococcus pyogenes; experiment: Antibacterial activity against Streptococcus pyogenes clinical isolate by broth microdilution assay; assay type: functional
[20] = test system: Streptococcus pneumoniae; experiment: Antibacterial activity against multidrug-resistant Streptococcus pneumoniae ATCC 700673 by broth microdilution assay; assay type: functional
[21] = test system: Streptococcus pneumoniae; experiment: Antibacterial activity against Streptococcus pneumoniae ATCC 6303 by broth microdilution assay; assay type: functional
[22] = test system: Streptococcus pneumoniae; experiment: Antibacterial activity against penicillin-resistant Streptococcus pneumoniae clinical isolate by broth microdilution assay; assay type: functional

Row | Compound | GI50 [1] [µg/mL] | GI50 [2] [µg/mL] | GI50 [3] [µg/mL] | GI50 [4] [µg/mL] | GI50 [5] [µg/mL] | GI50 [6] [µg/mL] | EC50 [7] [µg/mL] | MIC [8] [µg/mL] | MIC [9] [µg/mL] | Activity [10] | Activity [11] | Activity [12] | Activity [13] | Activity [14] | Activity [15] | Activity [16] | Activity [17] | Activity [18] | MBC [19] [µg/mL] | MIC [19] [µg/mL] | further results
1 | CC(C)[C@@H]1NC(=O)[C@H](C)OC(=O)[C@@H](C(C)C)NC(=O)[C@@H](C(C)C)OC(=O)[C@H](C(C)C)NC(=O)[C@H](C)OC(=O)[C@@H](C(C)C)NC(=O)[C@@H](C(C)C)OC(=O)[C@H](C(C)C)NC(=O)[C@H](C)OC(=O)[C@@H](C(C)C)NC(=O)[C@@H](C(C)C)OC1=O [VALINOMYCIN] | 0.0035 (≈ 3.15 nM) | 0.0008 (≈ 0.72 nM) | 0.0025 (≈ 2.25 nM) | 0.001 (≈ 0.9 nM) | 0.0027 (≈ 2.43 nM) | 0.0019 (≈ 1.71 nM) | 0.12 (≈ 108 nM) |  |  |  |  |  |  |  |  |  |  |  |  |  | 
2 | CC[C@H](C)[C@H]1OC(=O)[C@H](C(C)C)NC(=O)[C@H](C)OC(=O)[C@@H](C(C)C)NC(=O)[C@@H]([C@@H](C)CC)OC(=O)[C@H](C(C)C)NC(=O)[C@H](C)OC(=O)[C@@H](C(C)C)NC(=O)[C@@H](CC(C)C)OC(=O)[C@H](C(C)C)NC(=O)[C@H](C)OC(=O)[C@@H](C(C)C)NC1=O | 0.00086 (≈ 0.746 nM) | 0.00026 (≈ 0.225 nM) | 0.00045 (≈ 0.39 nM) | 0.00031 (≈ 0.269 nM) | 0.0018 (≈ 1.56 nM) | 0.00034 (≈ 0.295 nM) | 0.013 (≈ 11.3 nM) | > 64 | > 64 | inactive | inactive | inactive | inactive | inactive | inactive | inactive | inactive | inactive | > 16 | 2 (≈ 1730 nM) | MBC [20]: < 0.5 µg/mL; MIC [20]: < 0.5 µg/mL; MBC [21]: 2 µg/mL (≈ 1730 nM); MIC [21]: 1 µg/mL (≈ 867 nM); MBC [22]: 1 µg/mL (≈ 867 nM); MIC [22]: 1 µg/mL (≈ 867 nM)
3 | CC[C@H](C)[C@H]1OC(=O)[C@H](C(C)C)NC(=O)[C@H](C)OC(=O)[C@@H](C(C)C)NC(=O)[C@@H]([C@@H](C)CC)OC(=O)[C@H](C(C)C)NC(=O)[C@H](C)OC(=O)[C@@H](C(C)C)NC(=O)[C@@H]([C@@H](C)CC)OC(=O)[C@H](C(C)C)NC(=O)[C@H](C)OC(=O)[C@@H](C(C)C)NC1=O [BACILLISTATIN 1] | 0.0015 (≈ 1.3 nM) | 0.00087 (≈ 0.754 nM) | 0.0023 (≈ 1.99 nM) | 0.00061 (≈ 0.529 nM) | 0.00045 (≈ 0.39 nM) | 0.00095 (≈ 0.824 nM) | 0.023 (≈ 19.9 nM) | > 64 | > 64 | inactive | inactive | inactive | inactive | inactive | inactive | inactive | inactive | inactive | > 32 | 2 (≈ 1730 nM) | MBC [20]: 1 µg/mL (≈ 867 nM); MIC [20]: < 0.5 µg/mL; MBC [21]: 4 µg/mL (≈ 3470 nM); MIC [21]: 2 µg/mL (≈ 1730 nM); MBC [22]: 2 µg/mL (≈ 1730 nM); MIC [22]: 1 µg/mL (≈ 867 nM)

— ChEMBL document CHEMBL1151986, “Antineoplastic agents. 570. Isolation and structure elucidation of bacillistatins 1 and 2 from a marine Bacillus silvestris” (2009)
